pIC50, pKd: −log10 of the molar value. One block for each compound: values may come before it.
Experiments:
LDHB [1] = target: T1, LDHB (Homo sapiens, UniProt P07195); test: Differential scanning fluorimetry; assay type: binding
LDHB [2] = target: T1, LDHB; test: Binding to palmitoyl-CoA immobilized on agarose beads
Summary of the method: (§1)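 Pull-down of LDH protein on palmitoyl-CoA immobilized on agarose beads. Competition with free palmitoyl-CoA, with buffer alone or acetyl-CoA as comparators.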

LDHA [3] = target: T2, LDHA (Homo sapiens, UniProt P00338); test: Differential scanning fluorimetry; assay type: binding
LDHA [4] = target: T2, LDHA; test: Binding to palmitoyl-CoA immobilized on agarose beads
Summary of the method: as §1

LDHA [5] = target: T2, LDHA; test: LDH enzyme activity assay; assay type: biochemical; settings: for mode of LDHA inhibition: with respect to NAD and lactate
Summary of the method: (§2)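 LDH isoform activity measured in vitro with test metabolites (adenosine nucleotides, CoA and acyl-CoAs) over a concentration range. IC50 is derived from the inhibition curves. Mode of inhibition is assessed against NAD and lactate.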

FBP1 = target: T3, FBP1 (Homo sapiens, UniProt P09467); test: MIDAS protein-metabolite interaction screen; assay type: binding; settings: significant PMI Q < 0.01
T3 sequence (P09467 1-338): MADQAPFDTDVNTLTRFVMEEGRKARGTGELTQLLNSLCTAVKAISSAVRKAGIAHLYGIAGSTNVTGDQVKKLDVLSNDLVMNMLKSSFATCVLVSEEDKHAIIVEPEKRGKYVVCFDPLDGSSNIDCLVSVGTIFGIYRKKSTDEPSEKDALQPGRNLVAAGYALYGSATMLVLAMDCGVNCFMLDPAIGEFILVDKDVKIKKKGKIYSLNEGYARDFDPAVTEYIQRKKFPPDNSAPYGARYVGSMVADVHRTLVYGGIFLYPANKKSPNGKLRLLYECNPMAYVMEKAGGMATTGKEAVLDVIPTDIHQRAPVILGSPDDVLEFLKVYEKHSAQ
Summary of the method: (§3)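 Purified protein is separated from a defined metabolite library by a semipermeable dialysis membrane that passes metabolites but not protein, then incubated to relative equilibrium. Protein is denatured and removed. Metabolites in both chambers are quantified by flow injection analysis–MS, with methods optimized for each pool. The between-chamber fold change is normalized and corrected for nonspecific interactions.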

FBP2 = target: T4, FBP2 (Homo sapiens, UniProt O00757); test: MIDAS protein-metabolite interaction screen; assay type: binding; settings: significant PMI Q < 0.01
T4 sequence (O00757 1-339): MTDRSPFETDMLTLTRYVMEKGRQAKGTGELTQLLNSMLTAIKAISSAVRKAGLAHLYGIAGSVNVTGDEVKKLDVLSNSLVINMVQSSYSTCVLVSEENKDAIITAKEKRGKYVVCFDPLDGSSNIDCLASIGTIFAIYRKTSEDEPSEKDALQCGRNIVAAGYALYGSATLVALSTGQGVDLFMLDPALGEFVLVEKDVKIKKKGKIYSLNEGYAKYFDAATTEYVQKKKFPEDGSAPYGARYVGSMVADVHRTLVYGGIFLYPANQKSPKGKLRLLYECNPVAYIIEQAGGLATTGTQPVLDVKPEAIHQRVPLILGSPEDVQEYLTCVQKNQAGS
Summary of the method: as §3

ENO2 [6] = target: T5, ENO2 (Homo sapiens, UniProt P09104); test: MIDAS protein-metabolite interaction screen; assay type: binding; settings: significant PMI Q < 0.01
Summary of the method: as §3

ENO1 [7] = target: T6, ENO1 (Homo sapiens, UniProt P06733); test: Differential scanning fluorimetry; assay type: binding
ENO1 [8] = target: T6, ENO1; test: MIDAS protein-metabolite interaction screen; assay type: binding; settings: significant PMI Q < 0.01
Summary of the method: as §3

enolase = test: In vitro enolase activity; assay type: biochemical, human
ENO2 [9] = target: T5, ENO2; test: Differential scanning fluorimetry; assay type: binding
LDHB [10] = target: T1, LDHB; test: LDH enzyme activity assay; assay type: biochemical; settings: in vitro
Summary of the method: as §2

fumarase [11] = target: T7, fumarase (Homo sapiens, UniProt P07954); test: Differential scanning fluorimetry; assay type: binding
T7 sequence (P07954 45-510): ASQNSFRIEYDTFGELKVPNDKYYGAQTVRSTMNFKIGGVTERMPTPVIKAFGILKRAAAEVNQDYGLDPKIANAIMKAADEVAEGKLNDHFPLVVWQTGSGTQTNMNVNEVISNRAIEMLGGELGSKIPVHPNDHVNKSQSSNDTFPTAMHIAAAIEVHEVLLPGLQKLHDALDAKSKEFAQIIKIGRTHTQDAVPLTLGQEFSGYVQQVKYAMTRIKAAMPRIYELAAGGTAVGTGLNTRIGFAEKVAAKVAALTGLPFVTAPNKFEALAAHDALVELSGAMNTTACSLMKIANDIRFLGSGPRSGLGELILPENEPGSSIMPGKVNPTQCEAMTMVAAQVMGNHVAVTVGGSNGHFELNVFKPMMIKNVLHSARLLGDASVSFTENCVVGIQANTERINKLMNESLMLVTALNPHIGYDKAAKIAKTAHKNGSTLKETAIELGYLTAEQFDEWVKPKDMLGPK

fumarase (FH) = target: T8, fumarase (FH) (Homo sapiens, UniProt P07954); test: MIDAS protein-metabolite interaction screen; assay type: binding; settings: significant PMI Q < 0.01
T8 sequence (P07954 45-510): T7 sequence (P07954 45-510)
Summary of the method: as §3

fumarase [12] = target: T7, fumarase; test: Fumarase kinetic assays; assay type: biochemical

T1 sequence (P07195 whole entry): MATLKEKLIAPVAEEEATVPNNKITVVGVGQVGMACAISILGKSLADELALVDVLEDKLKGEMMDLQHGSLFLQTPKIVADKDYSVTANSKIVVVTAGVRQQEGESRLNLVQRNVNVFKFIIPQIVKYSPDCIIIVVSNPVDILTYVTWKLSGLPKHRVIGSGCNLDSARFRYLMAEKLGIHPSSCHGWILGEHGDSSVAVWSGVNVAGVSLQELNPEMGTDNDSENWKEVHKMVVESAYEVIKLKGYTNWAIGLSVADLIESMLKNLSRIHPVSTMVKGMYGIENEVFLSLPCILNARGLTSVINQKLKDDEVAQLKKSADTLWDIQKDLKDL
T5 sequence (P09104 whole entry): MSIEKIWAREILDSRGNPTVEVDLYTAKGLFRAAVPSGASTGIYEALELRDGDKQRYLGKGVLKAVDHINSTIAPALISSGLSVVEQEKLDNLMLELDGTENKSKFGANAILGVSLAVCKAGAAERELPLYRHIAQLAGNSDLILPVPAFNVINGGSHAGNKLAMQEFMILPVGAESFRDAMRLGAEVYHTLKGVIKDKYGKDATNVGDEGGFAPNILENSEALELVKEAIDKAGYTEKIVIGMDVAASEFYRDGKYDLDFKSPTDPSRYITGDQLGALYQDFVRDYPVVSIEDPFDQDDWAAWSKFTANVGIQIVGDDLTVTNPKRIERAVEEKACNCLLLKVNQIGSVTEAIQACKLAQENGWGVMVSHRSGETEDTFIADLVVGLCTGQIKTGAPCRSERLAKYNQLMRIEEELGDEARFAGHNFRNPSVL
T6 sequence (P06733 whole entry): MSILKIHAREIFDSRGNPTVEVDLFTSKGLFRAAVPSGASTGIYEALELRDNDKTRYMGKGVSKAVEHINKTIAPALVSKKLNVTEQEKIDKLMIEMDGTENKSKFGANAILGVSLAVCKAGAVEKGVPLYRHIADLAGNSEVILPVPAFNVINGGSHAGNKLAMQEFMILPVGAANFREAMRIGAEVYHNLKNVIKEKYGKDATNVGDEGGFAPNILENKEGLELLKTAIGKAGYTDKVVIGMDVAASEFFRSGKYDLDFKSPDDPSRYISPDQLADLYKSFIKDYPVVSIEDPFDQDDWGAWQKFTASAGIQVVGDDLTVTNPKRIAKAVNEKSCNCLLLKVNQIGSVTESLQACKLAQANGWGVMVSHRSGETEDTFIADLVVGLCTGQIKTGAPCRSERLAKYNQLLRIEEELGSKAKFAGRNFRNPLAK

protein species induced in DSF assay (LDHB [1]; LDHB, low-micromolar concentrations of ligand): thermostable species | disruption of protein binding to immobilized palmitoyl-CoA by free competitor (LDHB [2]; agarose beads): disrupted | affinity of direct interaction (LDHB [2]; from DSF and bead binding): low-micromolar affinity | protein species induced in DSF assay (LDHA [3]; LDHA, low-micromolar concentrations of ligand): thermolabile species | disruption of protein binding to immobilized palmitoyl-CoA by free competitor (LDHA [4]; agarose beads): disrupted | affinity of direct interaction (LDHA [4]; from DSF and bead binding): low-micromolar affinity | pIC50 (LDHA [5]; LDHA enzyme activity, acyl-CoAs): ~6.00 | mode of LDHA inhibition (LDHA [5]): noncompetitive
SMILES: CCCCCCCCCCCCCCCC(=O)SCCNC(=O)CCNC(=O)[C@H](O)C(C)(C)COP(=O)(O)OP(=O)(O)OC[C@H]1O[C@@H](n2cnc3c(N)ncnc32)[C@H](O)[C@@H]1OP(=O)(O)O [C16:0-CoA, palmitoyl-CoA]

MIDAS protein-metabolite interaction (FBP1): showed an interaction | MIDAS protein-metabolite interaction (FBP2): only FBP1 showed an interaction
SMILES: N[C@H]1C(O)O[C@H](COP(=O)(O)O)[C@@H](O)[C@@H]1O (stereo partly drawn) [glucosamine-6-phosphate]

MIDAS protein-metabolite interaction (ENO2 [6]): most enriched metabolite | pKd (ENO1 [7]): 2.86 | MIDAS protein-metabolite interaction (ENO1 [8]): most enriched metabolite | inhibition of in vitro enolase activity (enolase): only weakly inhibited | pKd (ENO2 [9]): 2.94
SMILES: N[C@@H](COP(=O)(O)O)C(=O)O [pSer, phosphoserine]

MIDAS protein-metabolite interaction (FBP1): interacted | MIDAS protein-metabolite interaction (FBP2): interacted
SMILES: O=P(O)(O)OC[C@H]1O[C@H](OP(=O)(O)OP(=O)(O)O)[C@H](O)[C@@H]1O [PRPP, 5-phospho-D-ribose 1-diphosphate]

pKd (LDHB [1]): 3.16 | pKd (LDHA [3]): 3.20 | inhibition of LDHB enzyme activity (LDHB [10]): inhibited only the LDHA isoform | mode of LDHA inhibition (LDHA [5]): competitive
SMILES: Nc1ncnc2c1ncn2[C@@H]1O[C@H](COP(=O)(O)OP(=O)(O)OP(=O)(O)O)[C@@H](O)[C@H]1O [ATP, adenosine triphosphate]

SMILES: NC(CP(=O)(O)O)C(=O)O (stereo not drawn) [AP-3, 2-amino-3-phosphonopropionic acid]
pKd (fumarase [11]): 3.01 | MIDAS protein-metabolite interaction (fumarase (FH)): putative interactor | inhibition of fumarase, mode (fumarase [12]): competitively inhibited

Reference: article PMC10262665 (Science (New York, N.Y.), 2023)
